Test system: not listed separately
Experiment: Growth inhibition of pro-apoptotic stimuli-resistant human U373 cells after 72 hrs by MTT assay
Format: functional, U-373MG ATCC
Details: U373 MG
Method in brief: (§1)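 Cells seeded at 10,000 to 40,000 cells/mL depending on cell type and allowed to attach for 24 h. They were then cultured 72 h with or without compound (untreated control). Living cells were measured by MTT reduction to formazan, read at 570 nm against a 630 nm reference. GI50 was derived from the growth levels.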

SMILES | GI50
O=C(O[C@H]1C=C2CCN3Cc4cc5c(cc4[C@H]([C@@H]1O)[C@@H]23)OCO5)c1ccccc1 | 1 µM
CCOC(=O)C[C@@]12C=C[C@@H](OC(C)=O)[C@H]3c4cc5c(cc4CN(CC1)[C@@H]32)OCO5 | > 100 µM
CC(C)(C)OC(=O)O[C@H]1[C@H]2c3cc4c(cc3CN3CCC(=C[C@@H]1OC(=O)OC(C)(C)C)[C@H]23)OCO4 | 4 µM
CC(=O)O[C@H]1[C@H]2c3cc4c(cc3C(=O)N3CCC(=C[C@@H]1OC(C)=O)[C@H]23)OCO4 | 39 µM
O=C1c2cc3c(cc2[C@@H]2[C@H](O)[C@@H](O)[C@H](O)[C@@]4(O)CCN1[C@@H]24)OCO3 | > 100 µM
CC(=O)O[C@@H]1[C@@H](OC(C)=O)[C@H](O)[C@@]2(O)CCN3C(=O)c4cc5c(cc4[C@H]1[C@H]32)OCO5 | > 100 µM
O[C@H]1[C@H]2c3cc4c(cc3CN3CCC(=C[C@@H]1O)[C@H]23)OCO4 [LYCORINE] | 3 µM

Test system: not listed separately
Experiment: Growth inhibition of pro-apoptotic stimuli-sensitive human Hs683 cells after 72 hrs by MTT assay
Format: functional
Details: Hs 683, 72 h
Method in brief: as §1

SMILES | GI50
O=C(O[C@H]1C=C2CCN3Cc4cc5c(cc4[C@H]([C@@H]1O)[C@@H]23)OCO5)c1ccccc1 | 6 µM
CCOC(=O)C[C@@]12C=C[C@@H](OC(C)=O)[C@H]3c4cc5c(cc4CN(CC1)[C@@H]32)OCO5 | > 100 µM
CC(C)(C)OC(=O)O[C@H]1[C@H]2c3cc4c(cc3CN3CCC(=C[C@@H]1OC(=O)OC(C)(C)C)[C@H]23)OCO4 | 9 µM
CC(=O)O[C@H]1[C@H]2c3cc4c(cc3C(=O)N3CCC(=C[C@@H]1OC(C)=O)[C@H]23)OCO4 | 49 µM
O=C1c2cc3c(cc2[C@@H]2[C@H](O)[C@@H](O)[C@H](O)[C@@]4(O)CCN1[C@@H]24)OCO3 | > 100 µM
CC(=O)O[C@@H]1[C@@H](OC(C)=O)[C@H](O)[C@@]2(O)CCN3C(=O)c4cc5c(cc4[C@H]1[C@H]32)OCO5 | > 100 µM
O[C@H]1[C@H]2c3cc4c(cc3CN3CCC(=C[C@@H]1O)[C@H]23)OCO4 [LYCORINE] | 0.9 µM

Test system: A549
Experiment: Growth inhibition of pro-apoptotic stimuli-resistant human A549 cells after 72 hrs by MTT assay
Format: functional
Details: A549, 72 h
Method in brief: as §1

SMILES | GI50
CCOC(=O)C[C@@]12C=C[C@@H](OC(C)=O)[C@H]3c4cc5c(cc4CN(CC1)[C@@H]32)OCO5 | > 100 µM
CC(=O)O[C@H]1[C@H]2c3cc4c(cc3C(=O)N3CCC(=C[C@@H]1OC(C)=O)[C@H]23)OCO4 | 36 µM
CC(=O)O[C@@H]1[C@@H](OC(C)=O)[C@H](O)[C@@]2(O)CCN3C(=O)c4cc5c(cc4[C@H]1[C@H]32)OCO5 | > 100 µM
O[C@H]1[C@H]2c3cc4c(cc3CN3CCC(=C[C@@H]1O)[C@H]23)OCO4 [LYCORINE] | 0.9 µM

Now from value to molecule:

GI50 | SMILES
70 µM | O=C(O[C@H]1C=C2CCN3Cc4cc5c(cc4[C@H]([C@@H]1O)[C@@H]23)OCO5)c1ccccc1
3 µM | CC(C)(C)OC(=O)O[C@H]1[C@H]2c3cc4c(cc3CN3CCC(=C[C@@H]1OC(=O)OC(C)(C)C)[C@H]23)OCO4
> 100 µM | O=C1c2cc3c(cc2[C@@H]2[C@H](O)[C@@H](O)[C@H](O)[C@@]4(O)CCN1[C@@H]24)OCO3

Test system: T98G
Experiment: Growth inhibition of pro-apoptotic stimuli-resistant human T98G cells after 72 hrs by MTT assay
Format: functional
Details: not given
Method in brief: as §1

SMILES | GI50
O=C(O[C@H]1C=C2CCN3Cc4cc5c(cc4[C@H]([C@@H]1O)[C@@H]23)OCO5)c1ccccc1 | 70 µM
CCOC(=O)C[C@@]12C=C[C@@H](OC(C)=O)[C@H]3c4cc5c(cc4CN(CC1)[C@@H]32)OCO5 | > 100 µM
CC(C)(C)OC(=O)O[C@H]1[C@H]2c3cc4c(cc3CN3CCC(=C[C@@H]1OC(=O)OC(C)(C)C)[C@H]23)OCO4 | 4 µM
CC(=O)O[C@H]1[C@H]2c3cc4c(cc3C(=O)N3CCC(=C[C@@H]1OC(C)=O)[C@H]23)OCO4 | 32 µM
O=C1c2cc3c(cc2[C@@H]2[C@H](O)[C@@H](O)[C@H](O)[C@@]4(O)CCN1[C@@H]24)OCO3 | > 100 µM
CC(=O)O[C@@H]1[C@@H](OC(C)=O)[C@H](O)[C@@]2(O)CCN3C(=O)c4cc5c(cc4[C@H]1[C@H]32)OCO5 | > 100 µM
O[C@H]1[C@H]2c3cc4c(cc3CN3CCC(=C[C@@H]1O)[C@H]23)OCO4 [LYCORINE] | 3 µM

Test system: B16-F10
Experiment: Growth inhibition of pro-apoptotic stimuli-sensitive mouse B16F10 cells after 72 hrs by MTT assay
Format: functional
Details: B16-F10, 72 h
Method in brief: as §1

SMILES | GI50
CCOC(=O)C[C@@]12C=C[C@@H](OC(C)=O)[C@H]3c4cc5c(cc4CN(CC1)[C@@H]32)OCO5 | 79 µM
CC(=O)O[C@H]1[C@H]2c3cc4c(cc3C(=O)N3CCC(=C[C@@H]1OC(C)=O)[C@H]23)OCO4 | 75 µM
CC(=O)O[C@@H]1[C@@H](OC(C)=O)[C@H](O)[C@@]2(O)CCN3C(=O)c4cc5c(cc4[C@H]1[C@H]32)OCO5 | 86 µM
O[C@H]1[C@H]2c3cc4c(cc3CN3CCC(=C[C@@H]1O)[C@H]23)OCO4 [LYCORINE] | 2 µM

Continued, values first:

GI50 | SMILES
21 µM | O=C(O[C@H]1C=C2CCN3Cc4cc5c(cc4[C@H]([C@@H]1O)[C@@H]23)OCO5)c1ccccc1
4 µM | CC(C)(C)OC(=O)O[C@H]1[C@H]2c3cc4c(cc3CN3CCC(=C[C@@H]1OC(=O)OC(C)(C)C)[C@H]23)OCO4
> 100 µM | O=C1c2cc3c(cc2[C@@H]2[C@H](O)[C@@H](O)[C@H](O)[C@@]4(O)CCN1[C@@H]24)OCO3

Test system: MCF7
Experiment: Growth inhibition of human MCF7 cells after 72 hrs by MTT assay
Format: functional
Details: MCF7, 72 h

SMILES | GI50
CCOC(=O)C[C@@]12C=C[C@@H](OC(C)=O)[C@H]3c4cc5c(cc4CN(CC1)[C@@H]32)OCO5 | > 100 µM
CC(=O)O[C@H]1[C@H]2c3cc4c(cc3C(=O)N3CCC(=C[C@@H]1OC(C)=O)[C@H]23)OCO4 | > 100 µM
CC(=O)O[C@@H]1[C@@H](OC(C)=O)[C@H](O)[C@@]2(O)CCN3C(=O)c4cc5c(cc4[C@H]1[C@H]32)OCO5 | > 100 µM
O[C@H]1[C@H]2c3cc4c(cc3CN3CCC(=C[C@@H]1O)[C@H]23)OCO4 [LYCORINE] | 4 µM

Now from value to molecule:

GI50 | SMILES
23 µM | O=C(O[C@H]1C=C2CCN3Cc4cc5c(cc4[C@H]([C@@H]1O)[C@@H]23)OCO5)c1ccccc1
5 µM | CC(C)(C)OC(=O)O[C@H]1[C@H]2c3cc4c(cc3CN3CCC(=C[C@@H]1OC(=O)OC(C)(C)C)[C@H]23)OCO4
96 µM | O=C1c2cc3c(cc2[C@@H]2[C@H](O)[C@@H](O)[C@H](O)[C@@]4(O)CCN1[C@@H]24)OCO3

Test system: SK-MEL-28
Experiment: Growth inhibition of pro-apoptotic stimuli-resistant human SK-MEL-28 cells after 72 hrs by MTT assay
Format: functional
Details: SK-MEL-28, 72 h
Method in brief: as §1

SMILES | GI50
CCOC(=O)C[C@@]12C=C[C@@H](OC(C)=O)[C@H]3c4cc5c(cc4CN(CC1)[C@@H]32)OCO5 | > 100 µM
CC(=O)O[C@H]1[C@H]2c3cc4c(cc3C(=O)N3CCC(=C[C@@H]1OC(C)=O)[C@H]23)OCO4 | 99 µM
CC(=O)O[C@@H]1[C@@H](OC(C)=O)[C@H](O)[C@@]2(O)CCN3C(=O)c4cc5c(cc4[C@H]1[C@H]32)OCO5 | > 100 µM
O[C@H]1[C@H]2c3cc4c(cc3CN3CCC(=C[C@@H]1O)[C@H]23)OCO4 [LYCORINE] | 4 µM

The remaining lines, values ahead:

GI50 | SMILES
60 µM | O=C(O[C@H]1C=C2CCN3Cc4cc5c(cc4[C@H]([C@@H]1O)[C@@H]23)OCO5)c1ccccc1
20 µM | CC(C)(C)OC(=O)O[C@H]1[C@H]2c3cc4c(cc3CN3CCC(=C[C@@H]1OC(=O)OC(C)(C)C)[C@H]23)OCO4
> 100 µM | O=C1c2cc3c(cc2[C@@H]2[C@H](O)[C@@H](O)[C@H](O)[C@@]4(O)CCN1[C@@H]24)OCO3

Test system: PC-3
Experiment: Growth inhibition of human PC3 cells after 72 hrs by MTT assay
Format: functional
Details: PC-3, 72 h

SMILES | GI50
CCOC(=O)C[C@@]12C=C[C@@H](OC(C)=O)[C@H]3c4cc5c(cc4CN(CC1)[C@@H]32)OCO5 | > 100 µM
CC(=O)O[C@H]1[C@H]2c3cc4c(cc3C(=O)N3CCC(=C[C@@H]1OC(C)=O)[C@H]23)OCO4 | > 100 µM
CC(=O)O[C@@H]1[C@@H](OC(C)=O)[C@H](O)[C@@]2(O)CCN3C(=O)c4cc5c(cc4[C@H]1[C@H]32)OCO5 | > 100 µM
O[C@H]1[C@H]2c3cc4c(cc3CN3CCC(=C[C@@H]1O)[C@H]23)OCO4 [LYCORINE] | 4 µM

Next, values leading:

GI50 | SMILES
34 µM | O=C(O[C@H]1C=C2CCN3Cc4cc5c(cc4[C@H]([C@@H]1O)[C@@H]23)OCO5)c1ccccc1
22 µM | CC(C)(C)OC(=O)O[C@H]1[C@H]2c3cc4c(cc3CN3CCC(=C[C@@H]1OC(=O)OC(C)(C)C)[C@H]23)OCO4
> 100 µM | O=C1c2cc3c(cc2[C@@H]2[C@H](O)[C@@H](O)[C@H](O)[C@@]4(O)CCN1[C@@H]24)OCO3

— ChEMBL document CHEMBL1921724, “In search of a cytostatic agent derived from the alkaloid lycorine: synthesis and growth inhibitory properties of lycorine derivatives” (Bioorg Med Chem, 2011)
